From ChEMBL document CHEMBL1143845, “In vitro activities of isavuconazole and other antifungal agents against Candida bloodstream isolates” (2007)
Converted amounts (≈) assume the structure as drawn.

Legend:
Type in all cases: functional
Pichia kudriavzevii = experiment: Antifungal activity against Candida krusei bloodstream isolates by broth microdilution method
In short: (§1)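 CLSI M27-A2 broth microdilution in RPMI 1640 buffered to pH 7.0 with 0.165 M MOPS. Consecutive blood-culture isolates were subcultured at least twice on Sabouraud dextrose agar. Final inoculum was 0.5 × 103 to 2.5 × 10^3 cells/ml against twofold drug dilutions, incubated in air at 35°C for 24–48 h. MIC was read visually as no growth or ≥50% growth reduction versus drug-free control, depending on agent.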

Candida parapsilosis = experiment: Antifungal activity against Candida parapsilosis bloodstream isolates by broth microdilution method; settings: Lodderomyces parapsilosis; in short: as §1
[1] = Antifungal activity against Candida tropicalis bloodstream isolates by broth microdilution method; in short: as §1
Candida albicans = experiment: Antifungal activity against Candida albicans bloodstream isolates by broth microdilution method; in short: as §1
Candida = experiment: Antifungal activity against Candida sp. bloodstream isolates by broth microdilution method; in short: as §1
Nakaseomyces glabratus = experiment: Antifungal activity against Candida glabrata bloodstream isolates by broth microdilution method; in short: as §1

SMILES	MIC50 (Pichia kudriavzevii) [µg/mL]	MIC90 (Pichia kudriavzevii) [µg/mL]	MIC50 (Candida parapsilosis) [µg/mL]	MIC90 (Candida parapsilosis) [µg/mL]	MIC50 [1] [µg/mL]	MIC90 [1] [µg/mL]	MIC50 (Candida albicans) [µg/mL]	MIC90 (Candida albicans) [µg/mL]	MIC50 (Candida) [µg/mL]	MIC90 (Candida) [µg/mL]	MIC50 (Nakaseomyces glabratus) [µg/mL]	MIC90 (Nakaseomyces glabratus) [µg/mL]
OC(Cn1cncn1)(Cn1cncn1)c1ccc(F)cc1F [FLUCONAZOLE]	32 (≈ 104 µM)	64 (≈ 209 µM)	1 (≈ 3.27 µM)	2 (≈ 6.53 µM)	1 (≈ 3.27 µM)	1 (≈ 3.27 µM)	0.5 (≈ 1.63 µM)	1 (≈ 3.27 µM)	1 (≈ 3.27 µM)	16 (≈ 52.2 µM)	–	–
Nc1nc(=O)[nH]cc1F [FLUCYTOSINE]	16 (≈ 124 µM)	16 (≈ 124 µM)	0.125 (≈ 0.968 µM)	0.125 (≈ 0.968 µM)	0.125 (≈ 0.968 µM)	128 (≈ 992 µM)	0.125 (≈ 0.968 µM)	0.25 (≈ 1.94 µM)	0.063 (≈ 0.488 µM)	2 (≈ 15.5 µM)	0.063 (≈ 0.488 µM)	0.063 (≈ 0.488 µM)
C[C@@H](c1nc(-c2ccc(C#N)cc2)cs1)[C@](O)(Cn1cncn1)c1cc(F)ccc1F [ISAVUCONAZOLE]	0.5 (≈ 1.14 µM)	0.5 (≈ 1.14 µM)	0.016 (≈ 0.0366 µM)	0.031 (≈ 0.0709 µM)	0.031 (≈ 0.0709 µM)	0.063 (≈ 0.144 µM)	0.002 (≈ 0.00457 µM)	0.004 (≈ 0.00914 µM)	0.016 (≈ 0.0366 µM)	0.5 (≈ 1.14 µM)	0.25 (≈ 0.571 µM)	0.5 (≈ 1.14 µM)
C[C@@H]1[C@H](O)[C@@H](C)/C=C/C=C/C=C/C=C/C=C/C=C/C=C/[C@H](O[C@@H]2O[C@H](C)[C@@H](O)[C@H](N)[C@@H]2O)C[C@@H]2O[C@](O)(C[C@@H](O)C[C@@H](O)[C@H](O)CC[C@@H](O)C[C@@H](O)CC(=O)O[C@H]1C)C[C@H](O)[C@H]2C(=O)O (stereo in doubt) [AMPHOTERICIN B]	0.5 (≈ 0.541 µM)	0.5 (≈ 0.541 µM)	0.25 (≈ 0.271 µM)	0.5 (≈ 0.541 µM)	0.5 (≈ 0.541 µM)	0.5 (≈ 0.541 µM)	0.25 (≈ 0.271 µM)	0.5 (≈ 0.541 µM)	0.25 (≈ 0.271 µM)	0.5 (≈ 0.541 µM)	0.5 (≈ 0.541 µM)	0.5 (≈ 0.541 µM)
C[C@@H](c1ncncc1F)[C@](O)(Cn1cncn1)c1ccc(F)cc1F [VORICONAZOLE]	0.5 (≈ 1.43 µM)	1 (≈ 2.86 µM)	0.031 (≈ 0.0887 µM)	0.125 (≈ 0.358 µM)	0.063 (≈ 0.18 µM)	0.125 (≈ 0.358 µM)	0.016 (≈ 0.0458 µM)	0.031 (≈ 0.0887 µM)	0.031 (≈ 0.0887 µM)	0.5 (≈ 1.43 µM)	0.5 (≈ 1.43 µM)	2 (≈ 5.73 µM)
CCC(C)n1ncn(-c2ccc(N3CCN(c4ccc(OCC5COC(Cn6cncn6)(c6ccc(Cl)cc6Cl)O5)cc4)CC3)cc2)c1=O (stereo not given) [ITRACONAZOLE]	0.5 (≈ 0.709 µM)	0.5 (≈ 0.709 µM)	0.016 (≈ 0.0227 µM)	0.063 (≈ 0.0893 µM)	0.031 (≈ 0.0439 µM)	0.031 (≈ 0.0439 µM)	0.008 (≈ 0.0113 µM)	0.016 (≈ 0.0227 µM)	0.016 (≈ 0.0227 µM)	0.25 (≈ 0.354 µM)	0.5 (≈ 0.709 µM)	1 (≈ 1.42 µM)
